Experimental findings from ChEMBL document CHEMBL4043093, “2-Oxo-3, 4-dihydropyrimido[4, 5-d]pyrimidinyl derivatives as new irreversible pan fibroblast growth factor receptor (FGFR) inhibitors” (Eur J Med Chem, 2017) are described below.

pIC50: −log10 of the molar value.

Assay [1] concerns the target Fibroblast growth factor receptor 2 (Homo sapiens, UniProt P21802). The experiment in a line: Inhibition of human recombinant cytoplasmic His-tagged FGFR2 (403 to 822 residues) expressed in baculovirus using Tyr-4 peptide after 1 hr by FRET-based Z'-Lyte assay.
For assay [2], the system named is Tyrosine-protein kinase ABL1 (Homo sapiens), P00519 [F317I]. The assay is described as follows: Inhibition of human non-phosphorylated ABL1 F317I mutant (S229 to K512 residues) expressed in HEK293 cells assessed as residual activity at 1000 nM after 30 mins by Kinomescan method relative to control. The class given is cell-based. An outline of the steps: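 KINOMEscan binding panel of 456 kinases, with the test compound at a single concentration of 1 µM. Read-out is Percent Control.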

The target in assay [3] is Tyrosine-protein kinase ABL2 (Homo sapiens) (UniProt P42684). The assay is described as follows: Inhibition of wild-type human ABL2 (A248 to G542 residues) expressed in Escherichia coli BL21 assessed as residual activity at 1000 nM after 30 mins by Kinomescan method relative to control. A digest of the protocol:
(§1)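 Single-point screen at a fixed 1 µM, run within a 456-kinase DiscoveRx KINOMEscan panel. Each kinase's read-out is Percent Control, i.e. signal relative to a control without compound. Hits were scored by a Percent Control < 35 cut-off, and an S(35) selectivity score was calculated across the non-mutant kinases.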

Assay [4] has as its target Aurora kinase A (Homo sapiens) (UniProt O14965). The experiment in a line: Inhibition of wild-type human partial length AURKA (E122 to K401 residues) expressed in HEK293 cells assessed as residual activity at 1000 nM after 30 mins by Kinomescan method relative to control. The assay is classed as cell-based.
The target in assay [5] is Tyrosine-protein kinase receptor UFO (Homo sapiens) (UniProt P30530). The experiment in a line: Inhibition of wild-type human partial length AXL (R497 to Y821 residues) expressed in Escherichia coli BL21 assessed as residual activity at 1000 nM after 30 mins by Kinomescan method relative to control.
Assay [6] concerns the target Tyrosine-protein kinase BTK (Homo sapiens) (UniProt Q06187). The experiment in a line: Inhibition of wild-type human full length BTK (M1 to S659 residues) expressed in HEK293 cells assessed as residual activity at 1000 nM after 30 mins by Kinomescan method relative to control. The assay is classed as cell-based. A digest of the protocol:
as §1

The target in assay [7] is Mitotic checkpoint serine/threonine-protein kinase BUB1 (Homo sapiens) (UniProt O43683). The assay is described as follows: Inhibition of wild-type human partial length BUB1 (Q724 to K1085 residues) expressed in HEK293 cells assessed as residual activity at 1000 nM after 30 mins by Kinomescan method relative to control. The class given is cell-based.
The target in assay [8] is Macrophage colony-stimulating factor 1 receptor (Homo sapiens) (UniProt P07333). The experiment in a line: Inhibition of wild-type human partial length autoinhibited CSF1R (Y538 to S939 residues) expressed in HEK293 cells assessed as residual activity at 1000 nM after 30 mins by Kinomescan method relative to control. The class given is cell-based.
The target of assay [9] is Casein kinase I isoform epsilon (Homo sapiens) (UniProt P49674). The assay is described as follows: Inhibition of wild-type human full length CSNK1E (M1 to K416 residues) expressed in Escherichia coli BL21 assessed as residual activity at 1000 nM after 30 mins by Kinomescan method relative to control. A digest of the protocol:
as §1

Assay [10] concerns the target Tyrosine-protein kinase HCK (Homo sapiens) (UniProt P08631). The experiment in a line: Inhibition of wild-type human full length HCK (M22 to P526 residues) expressed in Escherichia coli BL21 assessed as residual activity at 1000 nM after 30 mins by Kinomescan method relative to control. A digest of the protocol: (§2)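 Single-concentration screen at 1 µM across a 456-kinase KINOMEscan panel. The read-out is Percent Control for each kinase.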

The target in assay [11] is Myosin light chain kinase, smooth muscle (Homo sapiens) (UniProt Q15746). The experiment in a line: Inhibition of wild-type human full length MYLK (M854 to E1845 residues) expressed in HEK293 cells assessed as residual activity at 1000 nM after 30 mins by Kinomescan method relative to control. The assay is classed as cell-based. An outline of the steps:
as §2

For assay [12], the target named is Serine/threonine-protein kinase Nek2 (Homo sapiens) (UniProt P51955). The experiment in a line: Inhibition of wild-type human partial length NEK2 (M1 to K309 residues) expressed in Escherichia coli BL21 assessed as residual activity at 1000 nM after 30 mins by Kinomescan method relative to control.
Sequence of Serine/threonine-protein kinase Nek2 (Homo sapiens) (P51955 whole entry, the tested form may be a part): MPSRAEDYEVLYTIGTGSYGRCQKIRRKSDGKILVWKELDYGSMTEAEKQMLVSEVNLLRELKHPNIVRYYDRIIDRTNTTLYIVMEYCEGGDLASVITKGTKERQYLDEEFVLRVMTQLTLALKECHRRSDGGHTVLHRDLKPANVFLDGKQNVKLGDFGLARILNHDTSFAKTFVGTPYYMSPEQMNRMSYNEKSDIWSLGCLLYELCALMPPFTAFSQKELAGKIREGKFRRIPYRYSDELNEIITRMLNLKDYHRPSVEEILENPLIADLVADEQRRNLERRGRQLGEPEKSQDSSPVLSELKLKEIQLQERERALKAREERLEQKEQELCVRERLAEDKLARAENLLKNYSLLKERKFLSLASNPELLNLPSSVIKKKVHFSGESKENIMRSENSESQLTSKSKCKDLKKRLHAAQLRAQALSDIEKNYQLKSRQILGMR
For assay [13], the target named is Cyclin-dependent kinase 17 (Homo sapiens) (UniProt Q00537). The experiment in a line: Inhibition of wild-type human full length PCTK2 (M1 to F523 residues) expressed in Escherichia coli BL21 assessed as residual activity at 1000 nM after 30 mins by Kinomescan method relative to control. A digest of the protocol:
as §2

For assay [14], the target named is Phosphatidylinositol 4,5-bisphosphate 3-kinase catalytic subunit delta isoform (Homo sapiens) (UniProt O00329). The assay is described as follows: Inhibition of wild-type human partial length PIK3CD (R108 to Q1044 residues) expressed in HEK293 cells assessed as residual activity at 1000 nM after 30 mins by Kinomescan method relative to control. The class given is cell-based.

Assay [15] deals with Phosphatidylinositol 4-phosphate 5-kinase type-1 alpha (Homo sapiens) (UniProt Q99755). The assay is described as follows: Inhibition of wild-type human full length PIP5K1A (M1 to H562 residues) expressed in Escherichia coli BL21 assessed as residual activity at 1000 nM after 30 mins by Kinomescan method relative to control. An outline of the steps: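 Single-concentration screen at 1 µM against a 456-kinase panel (KINOMEscan). Read-out is Percent Control for each kinase. Across the 403 non-mutant kinases, an S(35) selectivity score was derived as the fraction of kinases with Percent Control < 35.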

Assay [16] deals with Serine/threonine-protein kinase N1 (Homo sapiens) (UniProt Q16512). The experiment in a line: Inhibition of wild-type human partial length PKN1 (E598 to C948 residues) expressed in Escherichia coli BL21 assessed as residual activity at 1000 nM after 30 mins by Kinomescan method relative to control.
The target in assay [17] is Dual serine/threonine and tyrosine protein kinase (Homo sapiens) (UniProt Q6XUX3). The experiment in a line: Inhibition of wild-type human full length RIPK5 (M1 to T929 residues) expressed in HEK293 cells assessed as residual activity at 1000 nM after 30 mins by Kinomescan method relative to control. The assay is classed as cell-based.
Assay [18] deals with Ribosomal protein S6 kinase alpha-1 (Homo sapiens) (UniProt Q15418). The assay is described as follows: Inhibition of wild-type human partial length N-terminal RSK1 Kinase domain 1 (M1 to E388 residues) expressed in Escherichia coli BL21 assessed as residual activity at 1000 nM after 30 mins by Kinomescan method relative to control.
Sequence of Ribosomal protein S6 kinase alpha-1 (Homo sapiens) (Q15418 whole entry, the tested form may be a part): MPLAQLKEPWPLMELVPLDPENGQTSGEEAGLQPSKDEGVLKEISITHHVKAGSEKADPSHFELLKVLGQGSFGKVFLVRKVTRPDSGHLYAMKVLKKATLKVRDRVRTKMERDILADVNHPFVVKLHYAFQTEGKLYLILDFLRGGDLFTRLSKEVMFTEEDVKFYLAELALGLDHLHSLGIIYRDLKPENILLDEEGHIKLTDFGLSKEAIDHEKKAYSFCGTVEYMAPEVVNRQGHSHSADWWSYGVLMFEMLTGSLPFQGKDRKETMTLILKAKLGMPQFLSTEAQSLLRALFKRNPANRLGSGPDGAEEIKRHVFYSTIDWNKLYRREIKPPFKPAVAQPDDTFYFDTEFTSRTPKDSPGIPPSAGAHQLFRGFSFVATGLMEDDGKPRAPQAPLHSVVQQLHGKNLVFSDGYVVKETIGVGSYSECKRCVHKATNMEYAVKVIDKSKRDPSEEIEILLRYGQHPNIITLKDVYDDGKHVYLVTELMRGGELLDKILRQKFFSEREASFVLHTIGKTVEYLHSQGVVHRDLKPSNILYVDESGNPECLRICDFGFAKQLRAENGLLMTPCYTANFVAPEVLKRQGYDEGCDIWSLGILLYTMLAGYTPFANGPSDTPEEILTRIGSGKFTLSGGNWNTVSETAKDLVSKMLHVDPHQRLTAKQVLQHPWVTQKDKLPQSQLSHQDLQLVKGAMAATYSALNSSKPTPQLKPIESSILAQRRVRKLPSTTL
In assay [19] the target is Tyrosine-protein kinase TXK (Homo sapiens) (UniProt P42681). The assay is described as follows: Inhibition of wild-type human partial length TXK (L238 to W527 residues) expressed in Escherichia coli BL21 assessed as residual activity at 1000 nM after 30 mins by Kinomescan method relative to control.
In assay [20] the target is Non-receptor tyrosine-protein kinase TYK2 (Homo sapiens) (UniProt P29597). The experiment in a line: Inhibition of wild-type human partial length TYK2 JH2 pseudokinase domain (G556 to D888 residues) expressed in HEK293 cells assessed as residual activity at 1000 nM after 30 mins by Kinomescan method relative to control. The class given is cell-based.

Sequence of Myosin light chain kinase, smooth muscle (Homo sapiens) (Q15746 whole entry, the tested form may be a part): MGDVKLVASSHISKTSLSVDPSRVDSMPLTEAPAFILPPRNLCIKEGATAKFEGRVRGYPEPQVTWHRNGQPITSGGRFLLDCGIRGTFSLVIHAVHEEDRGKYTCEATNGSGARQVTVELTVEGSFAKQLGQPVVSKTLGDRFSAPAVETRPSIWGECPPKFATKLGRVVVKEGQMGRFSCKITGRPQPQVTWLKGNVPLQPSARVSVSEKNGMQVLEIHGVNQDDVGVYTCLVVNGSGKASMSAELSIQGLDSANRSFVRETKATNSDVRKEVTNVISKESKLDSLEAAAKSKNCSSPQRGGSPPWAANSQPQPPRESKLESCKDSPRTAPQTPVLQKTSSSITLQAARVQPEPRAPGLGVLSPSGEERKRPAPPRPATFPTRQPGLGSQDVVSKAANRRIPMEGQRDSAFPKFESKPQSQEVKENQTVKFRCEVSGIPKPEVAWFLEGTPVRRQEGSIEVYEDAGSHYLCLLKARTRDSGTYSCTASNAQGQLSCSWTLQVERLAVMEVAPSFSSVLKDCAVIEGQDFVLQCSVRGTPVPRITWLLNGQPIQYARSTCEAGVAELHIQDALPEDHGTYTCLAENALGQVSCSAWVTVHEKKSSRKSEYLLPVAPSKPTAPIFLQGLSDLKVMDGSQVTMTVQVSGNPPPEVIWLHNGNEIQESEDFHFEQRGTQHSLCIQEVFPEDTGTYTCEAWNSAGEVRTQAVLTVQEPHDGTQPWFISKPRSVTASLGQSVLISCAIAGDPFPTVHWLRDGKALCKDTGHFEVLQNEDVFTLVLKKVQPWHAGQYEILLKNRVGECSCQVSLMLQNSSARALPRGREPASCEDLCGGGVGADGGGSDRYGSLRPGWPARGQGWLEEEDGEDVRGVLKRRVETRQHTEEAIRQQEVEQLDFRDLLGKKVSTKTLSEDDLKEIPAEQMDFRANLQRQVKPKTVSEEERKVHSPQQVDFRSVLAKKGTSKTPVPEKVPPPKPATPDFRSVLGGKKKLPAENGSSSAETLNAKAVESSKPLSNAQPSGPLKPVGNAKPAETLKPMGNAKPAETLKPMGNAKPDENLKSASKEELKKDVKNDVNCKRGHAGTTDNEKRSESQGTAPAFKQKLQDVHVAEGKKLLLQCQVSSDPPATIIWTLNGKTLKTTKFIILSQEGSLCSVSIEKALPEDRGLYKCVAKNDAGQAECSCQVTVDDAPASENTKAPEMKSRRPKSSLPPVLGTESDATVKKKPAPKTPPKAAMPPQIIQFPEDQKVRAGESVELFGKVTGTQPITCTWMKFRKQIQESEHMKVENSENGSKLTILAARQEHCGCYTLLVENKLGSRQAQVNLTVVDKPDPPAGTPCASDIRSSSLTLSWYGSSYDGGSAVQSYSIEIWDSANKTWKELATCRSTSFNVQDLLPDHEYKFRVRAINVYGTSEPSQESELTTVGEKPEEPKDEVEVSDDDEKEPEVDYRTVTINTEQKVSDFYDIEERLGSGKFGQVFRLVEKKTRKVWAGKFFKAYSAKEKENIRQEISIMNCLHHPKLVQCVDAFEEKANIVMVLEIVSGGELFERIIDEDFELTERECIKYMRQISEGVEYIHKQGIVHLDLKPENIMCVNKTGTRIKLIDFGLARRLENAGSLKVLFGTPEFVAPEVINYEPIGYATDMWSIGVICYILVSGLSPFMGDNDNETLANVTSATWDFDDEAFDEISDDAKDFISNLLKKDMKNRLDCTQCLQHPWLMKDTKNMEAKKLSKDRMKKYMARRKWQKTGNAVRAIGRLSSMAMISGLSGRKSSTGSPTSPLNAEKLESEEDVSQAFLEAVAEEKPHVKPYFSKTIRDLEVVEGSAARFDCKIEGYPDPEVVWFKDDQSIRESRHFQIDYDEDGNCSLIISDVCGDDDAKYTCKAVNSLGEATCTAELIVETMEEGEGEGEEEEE
Sequence of Casein kinase I isoform epsilon (Homo sapiens) (P49674 whole entry, looked up, the tested form may be a part, canonical isoform): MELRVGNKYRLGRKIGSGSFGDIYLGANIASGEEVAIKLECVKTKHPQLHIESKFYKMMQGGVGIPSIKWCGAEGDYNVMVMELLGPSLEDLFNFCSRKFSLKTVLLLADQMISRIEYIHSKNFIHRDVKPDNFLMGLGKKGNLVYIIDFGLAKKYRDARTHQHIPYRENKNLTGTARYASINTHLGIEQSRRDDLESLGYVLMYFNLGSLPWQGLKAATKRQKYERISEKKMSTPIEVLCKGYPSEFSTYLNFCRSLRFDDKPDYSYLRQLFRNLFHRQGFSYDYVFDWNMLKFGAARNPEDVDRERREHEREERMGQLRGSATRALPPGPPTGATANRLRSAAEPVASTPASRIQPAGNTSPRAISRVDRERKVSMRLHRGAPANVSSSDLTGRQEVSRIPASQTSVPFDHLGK
Sequence of Tyrosine-protein kinase ABL2 (Homo sapiens) (P42684 whole entry, the tested form may be a part): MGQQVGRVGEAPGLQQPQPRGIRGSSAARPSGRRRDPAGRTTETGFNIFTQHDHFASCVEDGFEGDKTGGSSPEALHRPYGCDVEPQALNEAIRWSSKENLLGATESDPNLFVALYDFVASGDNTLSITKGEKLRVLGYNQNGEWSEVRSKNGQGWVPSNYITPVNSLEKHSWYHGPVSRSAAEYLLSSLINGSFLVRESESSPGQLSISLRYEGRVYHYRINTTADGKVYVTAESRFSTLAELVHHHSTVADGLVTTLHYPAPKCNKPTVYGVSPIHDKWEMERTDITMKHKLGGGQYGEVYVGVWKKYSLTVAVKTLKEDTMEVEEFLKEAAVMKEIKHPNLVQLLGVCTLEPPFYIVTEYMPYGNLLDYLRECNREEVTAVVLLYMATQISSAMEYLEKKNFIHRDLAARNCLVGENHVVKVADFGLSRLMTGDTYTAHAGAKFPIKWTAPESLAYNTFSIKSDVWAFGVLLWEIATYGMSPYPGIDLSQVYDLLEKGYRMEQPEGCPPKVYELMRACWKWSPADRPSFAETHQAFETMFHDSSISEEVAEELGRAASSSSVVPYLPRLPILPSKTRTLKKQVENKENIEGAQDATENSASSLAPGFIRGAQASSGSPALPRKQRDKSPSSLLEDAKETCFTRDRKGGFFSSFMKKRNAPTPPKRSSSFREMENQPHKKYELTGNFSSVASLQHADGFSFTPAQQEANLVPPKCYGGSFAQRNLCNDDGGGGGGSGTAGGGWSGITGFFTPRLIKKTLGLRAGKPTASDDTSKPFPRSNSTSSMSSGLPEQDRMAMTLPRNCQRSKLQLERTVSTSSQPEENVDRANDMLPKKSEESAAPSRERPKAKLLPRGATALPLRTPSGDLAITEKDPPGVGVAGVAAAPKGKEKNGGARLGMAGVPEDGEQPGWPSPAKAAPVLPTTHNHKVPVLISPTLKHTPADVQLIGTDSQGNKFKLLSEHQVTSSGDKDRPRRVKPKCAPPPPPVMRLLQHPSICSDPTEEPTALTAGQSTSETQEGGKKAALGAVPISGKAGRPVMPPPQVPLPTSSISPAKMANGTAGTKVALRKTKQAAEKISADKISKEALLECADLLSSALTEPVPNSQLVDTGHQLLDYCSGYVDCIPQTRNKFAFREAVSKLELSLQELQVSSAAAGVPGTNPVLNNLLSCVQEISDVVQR
Sequence of Aurora kinase A (Homo sapiens) (O14965 whole entry, the tested form may be a part): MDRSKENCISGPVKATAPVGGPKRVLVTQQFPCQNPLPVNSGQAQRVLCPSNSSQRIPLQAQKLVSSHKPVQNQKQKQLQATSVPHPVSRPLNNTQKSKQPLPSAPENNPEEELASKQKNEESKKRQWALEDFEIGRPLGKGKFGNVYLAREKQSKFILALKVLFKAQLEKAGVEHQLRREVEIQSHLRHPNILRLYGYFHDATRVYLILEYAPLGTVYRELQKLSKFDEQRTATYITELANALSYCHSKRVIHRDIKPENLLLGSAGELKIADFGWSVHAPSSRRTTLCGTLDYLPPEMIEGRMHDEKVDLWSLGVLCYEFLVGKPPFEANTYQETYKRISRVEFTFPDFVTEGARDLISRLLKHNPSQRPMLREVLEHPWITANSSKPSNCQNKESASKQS

On to `COc1cc(OC)c(Cl)c(N2Cc3cnc(Nc4ccc(F)cc4)nc3N(C3CCN(C(=O)/C=C/CN(C)C)CC3)C2=O)c1Cl`, for which the pIC50 in assay [1] was 8.84. Further, the Activity came out at 100% in assay [2]; 26% in [3]; 100% in assay [4]; 92% in [5]; 99% in assay [6]; 100% in assay [7]. In addition, the Activity in [8] came out at 74%; in assay [9], 100%; in assay [10], 10%; in assay [11], 100%; in assay [12], 53%; in assay [13] it was 90%. The Activity amounted to 93% in [14]; 100% in assay [15]; 92% in [16]; 100% in assay [17]; 78% in assay [18]; 99% in [19]. For the same compound, the Activity in [20] was determined as 95%.

In general, pIC50 refers to the IC50 on a negative log10 scale, so that one unit is a factor of ten.
